Assay results gathered from unrelated publications.
Lines come from different studies, so protocols differ.
EGFR del746-750: Epidermal growth factor receptor (EGFR, Homo sapiens, UniProt P00533, del746-750)
EGFR A750P/del747-749: Epidermal growth factor receptor (EGFR, Homo sapiens, UniProt P00533, A750P/del747-749)
EGFR del752-759: Epidermal growth factor receptor (EGFR, Homo sapiens, UniProt P00533, del752-759)
EGFR L858R: Epidermal growth factor receptor (EGFR, Homo sapiens, UniProt P00533, L858R)
EGFR G719C: Epidermal growth factor receptor (EGFR, Homo sapiens, UniProt P00533, G719C)
EGFR: Epidermal growth factor receptor (EGFR, Homo sapiens, UniProt P00533)
EGFR G719S: Epidermal growth factor receptor (EGFR, Homo sapiens, UniProt P00533, G719S)
EGFR T790M: Epidermal growth factor receptor (EGFR, Homo sapiens, UniProt P00533, T790M)
EGFR L858R/T790M: Epidermal growth factor receptor (EGFR, Homo sapiens, UniProt P00533, L858R/T790M)

| SMILES | target | read-out | method | tested at | remaining binding [%] |
| --- | --- | --- | --- | --- | --- |
| O=C(c1ccc(Nc2ncc(Cl)c(-c3cc4ccccc4s3)n2)cc1)N1CCC(N2CCCC2)CC1 | EGFR del746-750 | binding | competition with immobilised ligand | 1 µM | 79 |
| COc1ccnn2ncc(-c3ccnc(N(C)C)n3)c12 | EGFR del746-750 | binding |  | 1 µM | 97 |
| CN1CCN(c2ccc(Nc3nccc(-c4ccccc4)n3)cc2C(F)(F)F)CC1 | EGFR del746-750 | binding |  | 10 µM | 56 |
| CCN1CCN(Cc2ccc(C(=O)Nc3ccc(C)c(Oc4ccc5c(c4)CC(=O)N5)c3)cc2C(F)(F)F)CC1 | EGFR A750P/del747-749 | binding | competition with immobilised ligand | 1 µM | 100 |
| O=C(NCCCN1CCOCC1)c1ccc(Nc2nccc(-c3cc4ccccc4s3)n2)cc1 | EGFR del752-759 | binding | competition with immobilised ligand | 1 µM | 100 |
| N#Cc1ccc(Nc2ccc3[nH]c(=O)[nH]c3c2)c(Cl)c1 | EGFR del752-759 | cell-free assay | competition with immobilised ligand | 1 µM | 100 |
| O=C(NCC1CCOCC1)c1n[nH]cc1NC(=O)c1c(F)cccc1F | EGFR L858R | binding | competition with immobilised ligand | 1 µM | 89 |
| CNCc1ccccc1-c1csc([C@@H](C)Nc2nc(C)nc3cc(OC)c(OC)cc23)c1 | EGFR del752-759 | cell-free assay | competition with immobilised ligand | 1 µM | 63 |
| CN(C)c1nccc(-c2cnn3ncccc23)n1 | EGFR G719C | binding |  | 1 µM | 100 |
| O=C(Nc1c[nH]nc1C(=O)NC1CCNCC1)c1cc(F)cc(F)c1 | EGFR A750P/del747-749 | binding | competition with immobilised ligand | 1 µM | 80 |
| Nc1ncc2c(n1)-c1c([nH]c3ccc(C#CC4CC4)cc13)CCCC2 | EGFR del752-759 | binding | competition with immobilised ligand | 1 µM | 100 |
| C[C@@H]1CCN(c2nccc(-c3cnn4ncccc34)n2)C1 | EGFR | binding |  | 1 µM | 100 |
| O=C(NCCCN1CCOCC1)c1ccc(Nc2ncc(Cl)c(-c3ccc(Cl)s3)n2)cc1 | EGFR G719S | binding | competition with immobilised ligand | 1 µM | 100 |
| C[C@@H]1CN(c2cc(-c3n[nH]c4ccc(OC5(C)CC5)cc34)ncn2)C[C@H](C)O1 | EGFR G719S | cell-free assay | competition with immobilised ligand | 0.1 µM | 59 |
| COc1cnc(Nc2cccc(S(N)(=O)=O)c2)nc1N1CCN(c2ccccc2)CC1 | EGFR T790M | binding | competition with immobilised ligand | 1 µM | 72 |
| CC1CCCN1c1nccc(-c2cnn3ncccc23)n1 (stereo not shown) | EGFR L858R/T790M | binding |  | 1 µM | 100 |

| SMILES | target | read-out | method | tested at | remaining binding [%] |
| --- | --- | --- | --- | --- | --- |
| CNC(=O)Nc1ccc2c(c1)[C@@]1(CC2)OC(=O)N(CC(=O)N(Cc2ccc(F)cc2)[C@@H](C)C(F)(F)F)C1=O | EGFR A750P/del747-749 | cell-free assay | competition with immobilised ligand | 1 µM | 96 |
| c1cncc(-c2cccc(Nc3nccc(NC4CCCCC4)n3)c2)c1 | EGFR del752-759 | binding | competition with immobilised ligand | 10 µM | 69 |
| CSc1cccnc1N1CCN(Cc2nc3ccccc3[nH]2)CC1 | EGFR T790M | cell-free assay | competition with immobilised ligand | 1 µM | 85 |
| O=C(c1ccc(Nc2ncc(Cl)c(-c3ccc(Cl)s3)n2)cc1)N1CCC(N2CCCC2)CC1 | EGFR G719C | binding | competition with immobilised ligand | 1 µM | 100 |
| COc1ncc2cc3ccccc3nc2c1C#N | EGFR L858R | cell-free assay | competition with immobilised ligand | 5 µM | 99 |
| O=C(c1ccc(Nc2nccc(-c3cc4ccccc4s3)n2)cc1)N1CCC(N2CCCC2)CC1 | EGFR | binding | competition with immobilised ligand | 1 µM | 97 |
| N[C@@H]1CCN(c2nccc(-c3cnn4ncccc34)n2)C1 | EGFR L858R/T790M | binding |  | 1 µM | 100 |
| CCC(=O)N[C@H]1CC[C@@H](C(=O)N(C)c2ccc(-c3nc4ccccc4o3)cc2)C1 | EGFR del746-750 | cell-free assay | competition with immobilised ligand | 1 µM | 78 |
| COc1cnc(Nc2cccc(S(N)(=O)=O)c2)nc1N1CCN(c2ccccc2)C(=O)C1 | EGFR G719S | binding | competition with immobilised ligand | 1 µM | 100 |
| NS(=O)(=O)c1cc(NC(=O)Cc2ccccc2)ccc1Oc1cccc(Cl)c1 | EGFR L858R/T790M | cell-free assay | competition with immobilised ligand | 1 µM | 75 |
| c1cnn2ncc(-c3ccnc(N4CCC45COC5)n3)c2c1 | EGFR L858R/T790M | binding |  | 1 µM | 65 |
| CN1CCN(c2ccc(Nc3nccc(-c4cccc([N+](=O)[O-])c4)n3)cc2C(F)(F)F)CC1 | EGFR G719C | binding |  | 10 µM | 69 |
| CNC(=O)[C@@H]1CC[C@@H](n2c(-c3ccc4cnccc4c3)nc3ccc(C(=O)NCc4cccc(C(N)=O)c4)cc32)C1 | EGFR G719C | binding | competition with immobilised ligand | 1 µM | 100 |
| CN(CCCC(F)(F)F)c1nccc(-c2cnn3ncccc23)n1 | EGFR G719C | binding |  | 1 µM | 100 |
| C[C@H](c1ccc(F)cc1)N(Cc1cccc(C(=O)O)c1)C(=O)c1cnc2ccccc2c1 | EGFR G719S | cell-free assay | competition with immobilised ligand | 1 µM | 100 |
